Source: paper PMC5356508 (Bioconjugate chemistry, 2016)
Values joined by “and” are separate entries in the source; they are usually repeats but may differ in a detail not shown here. Identical values can stand only once. Like-named read-outs stand apart in the source and are kept apart here.

Experiments:
[1] = system: A2780 human ovarian cancer cell line; experiment: Antiproliferative assay; type: cell-based
[2] = Hydrolytic release of paclitaxel by compound 4 in buffer; type: physicochemical; details: 3:1 methanol/PBS buffer pH 7.4; pseudo 1st order kinetics
Outline: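 Test compound stock in methanol was mixed with 1 M PBS pH 7.4 (3:1 methanol:buffer) in a sealed, stirred vial. Aliquots were taken at 0 min and from 30 to 1440 min. Parent and released drug were quantified by C18 reverse-phase HPLC (gradient from 1:1 MeOH:H2O to 100% MeOH, 1 mL/min) against standard curves of both compounds.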

[3] = Generation of paclitaxel in rabbit whole blood; type: in vitro ADME; details: without BME
[4] = Release of paclitaxel in bicarbonate buffer without or with dithiothreitol; type: physicochemical
[5] = Pharmacokinetics: whole blood paclitaxel levels in tumor burdened mice; type: in vivo, B16/F10 tumor burdened C57Bl/6 mice; details: 5 μg injected, ELISA, Figure 3A
[6] = system: A2780 human ovarian cancer cell line; details: cited from earlier work
B16/F10 melanoma = experiment: Treatment of tumor-burdened mice; type: in vivo, C57BL/6 mice; details: treated days 0, 2, 5, 7, after 9 days
Outline: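 B16/F10 melanoma cells were implanted in C57BL/6 mice and grown to tumours of about 500 mm3. Groups of n=4 were injected on days 0, 2, 5 and 7 with native drug (2.5 or 40 mg/kg), nanoparticle formulations (2.5 mg/kg drug equivalent) or PBS control. Tumour volume was measured over time, and the % decrease versus control was taken at day 9.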

[7] = Accumulation of paclitaxel in solid tumors; type: in vivo, B16/F10 tumor-bearing C57BL/6 mice; details: C57BL/6, mouse, tumor homogenate, iv, 2.5 mg/kg

CC(=O)OC1C(=O)C2(C)C(OC(=O)OCOC(=O)CCCCC3CCSS3)CC3OCC3(OC(C)=O)C2C(OC(=O)c2ccccc2)C2(O)CC(OC(=O)C(O)C(NC(=O)c3ccccc3)c3ccccc3)C(C)=C1C2(C)C (stereo not shown) [Compound 4, (7-O-Paclitaxelcarbonyloxy)methyl 5-(1,2-dithiolan-3-yl)pentanoate]
IC50 [1]: 4.5 ± 0.4 nM | half-life of hydrolysis to paclitaxel [2]: 3.2 h

CC(=O)O[C@H]1C(=O)[C@]2(C)[C@@H](OC(=O)OCc3ccc(SSc4ccccn4)cc3)C[C@H]3OC[C@@]3(OC(C)=O)[C@H]2[C@H](OC(=O)c2ccccc2)[C@]2(O)C[C@H](OC(=O)[C@H](O)[C@@H](NC(=O)c3ccccc3)c3ccccc3)C(C)=C1C2(C)C [Compound 5]
Conversion to paclitaxel in rabbit whole blood (in words) [3]: completely converted to paclitaxel essentially immediately | Percent conversion to paclitaxel ([4]; Buffer + 3-fold excess DTT, 1 h (60 min)): 90% | Percent conversion to paclitaxel ([4]; Buffer, incubation 0 h): 0.3% | Percent conversion to paclitaxel ([4]; Buffer, incubation 1 h): 4.1% | Percent conversion to paclitaxel ([4]; Buffer, incubation 4 h): 4% | Percent conversion to paclitaxel ([4]; Buffer, incubation 48 h): 14.4% | Percent conversion to paclitaxel ([4]; Buffer, incubation 72 h): 50% and 50.4% | IC50 [1]: 34 ± 18 nM | release of paclitaxel in the circulation (in words) [5]: rapidly degraded to the paclitaxel parent in the circulation

CC(=O)OC1C(=O)C2(C)C(O)CC3OCC3(OC(C)=O)C2C(OC(=O)c2ccccc2)C2(O)CC(OC(=O)C(OC(=O)CCC(=O)OCOC(=O)CCCCC3CCSS3)C(NC(=O)c3ccccc3)c3ccccc3)C(C)=C1C2(C)C (stereo not shown) [Compound 6, ((5-(1,2-dithiolan-3-yl)pentanoyl)oxy)methyl paclitaxel-2′-yl succinate]
IC50 [1]: 6.6 ± 1.7 nM

CC(=O)O[C@H]1C(=O)[C@@]2(C)[C@H]([C@H](OC(=O)c3ccccc3)[C@]3(O)C[C@H](OC(=O)[C@H](O)[C@@H](NC(=O)c4ccccc4)c4ccccc4)C(C)=C1C3(C)C)[C@]1(OC(C)=O)CO[C@@H]1C[C@@H]2O [paclitaxel]
IC50 [6]: 15 ± 1 nM | Response: Decrease in Tumor Volume vs Control (B16/F10 melanoma; Paclitaxel dose 2.5 mg/kg): −24% | Response: Decrease in Tumor Volume vs Control (B16/F10 melanoma; Paclitaxel dose 40 mg/kg): −68% | concentration at 24 h [7]: 5 ng/mL
